From ChEMBL document CHEMBL1139996, “Synthesis, bioactivity, theoretical and molecular docking study of 1-cyano-N-substituted-cyclopropanecarboxamide as ketol-acid reductoisomerase inhibitor” (Bioorg Med Chem Lett, 2007)

system: Oryza sativa; experiment: Inhibition of rice KARI at 200 ppm
Procedure, shortened: (§1)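 Activity followed as the decrease in A340 at 30 °C. Reaction mix: 0.2 mM NADPH, 1 mM MgCl2, substrate (2-acetolactate or hydroxypyruvate) and inhibitor as required, in 0.1 M Tris–HCl, pH 8.0. Reaction started by adding enzyme. In inhibitor preincubation runs, substrate was added last instead.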

inhibition | Compound
97% | N#CC1(C(=O)Nc2ccc(Cl)cc2Cl)CC1
32.2% | N#CC1(C(=O)Nc2ccc(Br)cc2)CC1
3.95% | COc1ccc(NC(=O)C2(C#N)CC2)cc1
0% | N#CC1(C(=O)Nc2ccccc2C(F)(F)F)CC1
93.9% | N#CC1(C(=O)Nc2ccc(Cl)cc2)CC1
0% | N#CC1(C(=O)Nc2cc(Cl)c(Cl)cc2Cl)CC1
0% | N#CC1(C(=O)Nc2cccc(C(F)(F)F)c2)CC1
0% | N#CC1(C(=O)Nc2cccc(Cl)c2)CC1
100% | N#CC1(C(=O)O)CC1
17.2% | N#CC1(C(=O)Nc2cccc(Br)c2)CC1
0% | N#CC1(C(=O)Nc2ccc(C(F)(F)F)cc2)CC1
77.2% | N#CC1(C(=O)Nc2ccccc2)CC1
61.2% | Cc1ccc(NC(=O)C2(C#N)CC2)cc1
0% | CCOC(=O)C1(C#N)CC1
98.9% | N#CC1(C(=O)NCCO)CC1
100% | Cc1ccccc1NC(=O)C1(C#N)CC1

target: not listed separately; experiment: Inhibition of rice KARI; parameters: species or system Oryza sativa; procedure, shortened: as §1

Ki | Compound
95.3 µM | N#CC1(C(=O)O)CC1
> 300 µM | Cc1ccc(NC(=O)C2(C#N)CC2)cc1
